The test system of one data set is CAKI-1. As to the kind of experiment: Sensitization of TRAIL-induced apoptosis in human Caki1 cells assessed as reduction in cell viability at 125 to 500 nM preincubated for 2 hrs followed by addition of TRAIL measured after 18 hrs by MTS assay. The data set is classed as functional, cell-based. In short, it runs like this: (§1)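 Caki-1, SN12C or UO-31 renal cells seeded 5000/well, grown overnight at 37 °C, pretreated with compound across a concentration range for 2 h, then TRAIL 50 ng/mL added for 18 h more at 37 °C. Medium: RPMI, 5% FCS with supplements. Viable cells by MTS (2 h, A490); growth inhibition = (media − treatment)/media ×100. Triplicate, ≥3 experiments.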

Data set [1] has as its system ACHN. As to the kind of experiment: Cytotoxicity in human ACHN cells assessed as viable cells at 1250 to 5000 nM after 48 hrs by MTS assay. The data set is classed as cell-based. The conditions noted are these: 5 µM. A general note: Tetrazolium dyes change colour on reduction, which living cells bring about.
In data set [2] the test system is ACHN. As to the kind of experiment: Induction of DR5 expression in human ACHN cells by Western blotting method. The format is functional, cell-based. For orientation: In western blotting, separated proteins are transferred to a membrane and probed.
Data set [3] deals with ACHN. The data set can be described thus: Cytotoxicity in human ACHN cells assessed as reduce cell number after 48 hrs by MTS assay. The format is cell-based. In short, it runs like this: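 ACHN cells exposed to compound for 48 h at 37 °C; viable cell number by MTS read-out. Triplicate determinations; IC50 (concentration reducing cell number by 50%) from 3 independent experiments, ± SD.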

Data set [4] deals with ACHN. The data set can be described thus: Reduction cFLIP level in human ACHN cells at 500 nM after 18 hrs by Western blot analysis. The format is functional, cell-based. In short, it runs like this:
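ACHN cells (RPMI, 5% FBS) plated 1.5×10^6/well, grown overnight at 37 °C, then exposed to compound at 500 nM for 18 h. Lysed in RIPA with protease/phosphatase inhibitors and zVAD-FMK; 20 μg protein per lane immunoblotted with anti-FLIP (7F10); GAPDH as loading control.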

In data set [5] the test system is ACHN. As to the kind of experiment: Sensitization of TRAIL-induced apoptosis in human ACHN cells assessed as reduction in cell viability preincubated for 2 hrs followed by addition of TRAIL measured after 18 hrs by MTS assay. The data set is classed as functional, cell-based. The procedure, abridged:
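ACHN cells were seeded at 5000/well and rested overnight at 37 °C, in RPMI with 5% FCS, glutamine, NEAA, pyruvate, HEPES and 2-mercaptoethanol. Compound pretreatment ran 2 h, then TRAIL was added to 50 ng/mL for 18 h at 37 °C. Viability was read by MTS (2 h, A490). IC50 values (cell number reduced 50%) came from dose-response curves; triplicates, at least 3 independent experiments, ± SD.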

Data set [6] in a line: Glutathione reactivity in DMSO assessed as formation of MIchael adduct with GSH at pH 7.4 after 24 hrs in presence of NAC by HPLC method. In short, it runs like this:
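Withanolide (2.12 μM in DMSO, 0.5 mL) mixed with equal volume of 4.24 μM GSH or NAC solution at pH 7.4, 37 °C. Aliquots taken at 0, 0.5, 2, 4, 8, 24 h, stored −80 °C; unreacted withanolide quantified by C18 HPLC (H2O with 40 mM NH4OAc–MeOH gradient, UV 230 nm) using peak area.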

A further data set deals with SN12C. The data set can be described thus: Sensitization of TRAIL-induced apoptosis in human SN12C cells assessed as reduction in cell viability at 125 to 500 nM preincubated for 2 hrs followed by addition of TRAIL measured after 18 hrs by MTS assay. The format is functional, cell-based. The procedure, abridged: as §1
The subject of data set [7] is ACHN. The data set can be described thus: Sensitization of TRAIL-induced apoptosis in human ACHN cells assessed as increase in caspase8 activation at 125 to 1000 nM preincubated for overnight followed by addition of TRAIL for 90 mins measured after 18 hrs by Western blot analysis. The format is functional, cell-based. The procedure, abridged:
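ACHN cells plated 1.5×10^6/well, grown overnight, treated overnight (18 h) with compound at 125–1000 nM, then TRAIL for 90 min before RIPA lysis (with zVAD-FMK). 20 μg protein immunoblotted for pro- and cleaved caspase-8 and caspase-3; GAPDH loading control. TRAIL given as 200 ng/mL in methods, 50 ng/mL in legend.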

The test system of a further data set is UO-31. The data set can be described thus: Sensitization of TRAIL-induced apoptosis in human UO31 cells assessed as reduction in cell viability at 125 to 500 nM preincubated for 2 hrs followed by addition of TRAIL measured after 18 hrs by MTS assay. The format is functional, cell-based. The procedure, abridged:
as §1

Data set [8] deals with ACHN. The data set can be described thus: Induction of BIP expression in human ACHN cells at 2.5 to 5 uM measured after 24 hrs by Western blotting method. The data set is classed as functional, cell-based.
The test system of data set [9] is ACHN. The data set can be described thus: Induction of CHOP expression in human ACHN cells at 2.5 to 5 uM measured after 24 hrs by Western blotting method. The data set is classed as functional, cell-based.
The test system of data set [10] is ACHN. As to the kind of experiment: Induction of HSP70 expression in human ACHN cells at 2.5 to 5 uM measured after 24 hrs by Western blotting method. The format is functional, cell-based.
Data set [11] relates to ACHN. As to the kind of experiment: Reduction cFLIP level in human ACHN cells at 125 to 1000 nM after 18 hrs by Western blot analysis.
The test system of data set [12] is ACHN. The data set can be described thus: Sensitization of TRAIL-induced apoptosis in human ACHN cells assessed as increase in caspase8 activation at 125 to 1000 nM preincubated for overnight followed by addition of TRAIL for 90 mins measured after 6 hrs by Western blot analysis. The format is functional, cell-based.
Data set [13] has as its system ACHN. As to the kind of experiment: Reduction cFLIP level in human ACHN cells at 125 to 1000 nM after 16 hrs by Western blot analysis. The format is functional, cell-based.

Our source for the Activity and IC50 values is ChEMBL document CHEMBL4007460, “17β-Hydroxywithanolides as Sensitizers of Renal Carcinoma Cells to Tumor Necrosis Factor-α Related Apoptosis Inducing Ligand (TRAIL) Mediated Apoptosis: Structure-Activity Relationships” (J Med Chem, 2017).

pIC50: −log10 of the molar value. Calls of active or inactive are those of the source. The rule behind the calls is not given here.

The term pIC50 denotes the IC50 on a negative log10 scale, so that one unit is a factor of ten. For `CC1=C(C)C(=O)O[C@@H]([C@](C)(O)[C@]2(O)CC[C@@]3(O)[C@@H]4C[C@H]5O[C@]56[C@H](O)C=CC(=O)[C@]6(C)[C@H]4CC[C@]23C)C1`, the result (in the data set on CAKI-1; in the data set on ACHN [4]; in [6]; in the data set on SN12C; with ACHN [7]; with UO-31) was Active. The Activity result in the data set with ACHN [1] was “Non-Toxic”; in the data set on ACHN [3], “Toxic”. For the same molecule, the result in the data set on ACHN [2] was inactive. For the same molecule, the pIC50 in the data set on ACHN [5] is 7.17.
With `CC1=C(C)C(=O)O[C@@H]([C@](C)(O)[C@]2(O)CC[C@@]3(O)[C@@H]4C[C@H]5O[C@]56CC=CC(=O)[C@]6(C)[C@H]4CC[C@]23C)C1` [WITHANOLIDE E], the outcome (with CAKI-1; in the data set on ACHN [4]; in data set [6]; in the data set with SN12C; in the data set with ACHN [7]; with UO-31) was Active. The outcome with ACHN [8], with ACHN [2], in the data set with ACHN [9] and in the data set with ACHN [10] was inactive. Moreover, the Activity entry in the data set on ACHN [1] is “Non-Toxic”; with ACHN [3], “Toxic”. In the data set on ACHN [5], the negative-log IC50 (pIC50) is 6.31.
Consider `CC1=C(CO)C(=O)O[C@@H]([C@@H](C)[C@H]2CC[C@H]3[C@@H]4C[C@H]5O[C@]56[C@@H](O)C=CC(=O)[C@]6(C)[C@H]4CC[C@]23C)C1` [WITHAFERIN A], for which the outcome in the data set on CAKI-1, with ACHN [2], in the data set with SN12C, in the data set on ACHN [11], in the data set on ACHN [7] and in the data set with UO-31 was inactive. Further, the result (in the data set with ACHN [8]; with ACHN [9]; in data set [6]; in the data set with ACHN [10]) was Active. Besides, in the data set with ACHN [1], the Activity result is on record as “Toxic”. Besides, the pIC50 in the data set with ACHN [5] is < 5.70.
As to `CC(=O)OC[C@]12CC[C@H]3[C@@H](C[C@H]4O[C@]45CC=CC(=O)[C@]35C)[C@]1(O)CC[C@@]2(O)[C@@](C)(O)[C@H]1CC(C)=C(C)C(=O)O1`, the result (in the data set with CAKI-1; in the data set on ACHN [12]; in the data set with ACHN [4]; in data set [6]; in the data set with SN12C; with ACHN [7]) was Active. For the same molecule, the result in the data set on UO-31 was Active. In addition, the outcome in the data set with ACHN [8], in the data set on ACHN [2], in the data set with ACHN [9] and in the data set with ACHN [10] was inactive. The figures for the Activity entry with ACHN [1] and with ACHN [3] were “Non-Toxic” and “Toxic”, respectively. For the same molecule, the negative logarithm of the IC50 (pIC50) in the data set on ACHN [5] was 6.79.
`CC(=O)OCC1=C(C)C[C@H]([C@@H](C)[C@H]2CC[C@H]3[C@@H]4C[C@H]5O[C@]56[C@H](OC(C)=O)C=CC(=O)[C@]6(C)[C@H]4CC[C@]23C)OC1=O`: the outcome in the data set with ACHN [8], in the data set on ACHN [9] and in the data set on ACHN [10] was Active. Further, the result in the data set on ACHN [13] was inactive.
